Experimental findings from ChEMBL document CHEMBL4680175, “Sulfonamide-based ring-fused analogues for CAN508 as novel carbonic anhydrase inhibitors endowed with antitumor activity: Design, synthesis, and in vitro biological evaluation” (Eur J Med Chem, 2020) are described below.

One assay has as its target Carbonic anhydrase 1 (Homo sapiens, UniProt P00915). Nature of the assay: Inhibition of recombinant human carbonic anhydrase 1 preincubated with enzyme for 15 mins by phenol red dye based stopped flow CO2 hydrase assay.
The target in assay [1] is Cyclin-dependent kinase 2/cyclin E1 (Homo sapiens, UniProt P24941). Description: Inhibition of CDK2/cyclin E (unknown origin) expressed in baculovirus infected Sf21 insect cells using histone H1 as substrate in presence of [gamma33P]ATP.
The target of another assay is CDK9/cyclin T1 (Homo sapiens, UniProt P50750). Nature of the assay: Inhibition of human full-length N-terminal GST/His6-tagged CDK9 (1 to 372 residues)/His6-tagged Cyclin-T1 (1 to 726 residues) expressed in sf9 cells using (YSPTSPS)2KK peptide as substrate in presence of [gamma33P]ATP.
The next assay deals with Carbonic anhydrase 12 (Homo sapiens, UniProt O43570). Nature of the assay: Inhibition of recombinant human carbonic anhydrase 12 preincubated with enzyme for 15 mins by phenol red dye based stopped flow CO2 hydrase assay.
The target of a further assay is Carbonic anhydrase 2 (Homo sapiens, UniProt P00918). Description: Inhibition of recombinant human carbonic anhydrase 2 preincubated with enzyme for 15 mins by phenol red dye based stopped flow CO2 hydrase assay.
The target of another assay is Carbonic anhydrase 9 (Homo sapiens, UniProt Q16790). Nature of the assay: Inhibition of recombinant human carbonic anhydrase 9 preincubated with enzyme for 15 mins by phenol red dye based stopped flow CO2 hydrase assay.
The next assay concerns SNB-75. Description: Antitumor activity against human SNB-75 cells assessed as cell growth inhibition at 10 uM incubated for 48 hrs by sulforhodamine B assay. The conditions noted are these: read-out: GI. The format is functional. A digest of the protocol:
(§1)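 NCI one-dose screen: 57-cell-line panel exposed at 10 μM for 48 h, Drug Evaluation Branch protocol. Growth and viability read by sulforhodamine B; data given as percent growth inhibition from the mean-graph of percent growth of treated cells.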
Background: The SRB assay estimates cell density from bound dye.

The next assay deals with NCI/ADR-RES. Description: Antitumor activity against human NCI/ADR-RES cells assessed as cell growth inhibition at 10 uM incubated for 48 hrs by sulforhodamine B assay. Type of assay: functional, cell-based. A digest of the protocol: (§2)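 NCI Drug Evaluation Branch protocol: primary single-dose screen at 10 μM across a 57-line human cancer panel. Drug exposure is 48 h. Cell growth and viability are read by sulforhodamine B assay. Data are given as a mean graph of percent growth of treated cells and reported as percentage growth inhibition (GI%).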

The next assay deals with ACHN. Nature of the assay: Antitumor activity against human ACHN cells assessed as cell growth inhibition at 10 uM incubated for 48 hrs by sulforhodamine B assay. The format is functional. The conditions noted are these: read-out: GI. A digest of the protocol:
as §2

Another assay concerns NCI-H522. Nature of the assay: Antitumor activity against human NCI-H522 cells assessed as cell growth inhibition at 10 uM incubated for 48 hrs by sulforhodamine B assay. As to conditions: read-out: GI. The format is functional. A digest of the protocol: as §2
A further assay concerns M14. Nature of the assay: Antitumor activity against human M14 cells assessed as cell growth inhibition at 10 uM incubated for 48 hrs by sulforhodamine B assay. The format is functional. As to conditions: read-out: GI. Summed up: as §2
A further assay deals with TK-10. Description: Antitumor activity against human TK-10 cells assessed as cell growth inhibition at 10 uM incubated for 48 hrs by sulforhodamine B assay. The conditions noted are these: read-out: GI. The format is functional. A digest of the protocol: as §1
A further assay concerns 786-0. Description: Antitumor activity against human 786-0 cells assessed as cell growth inhibition at 10 uM incubated for 48 hrs by sulforhodamine B assay. As to conditions: read-out: GI. Type of assay: functional. A digest of the protocol:
as §2

Another assay concerns SK-OV-3. Nature of the assay: Antitumor activity against human SK-OV-3 cells assessed as cell growth inhibition at 10 uM incubated for 48 hrs by sulforhodamine B assay. Type of assay: functional. As to conditions: read-out: GI. A digest of the protocol: as §2
For another assay, the system named is LOX IMVI. Nature of the assay: Antitumor activity against human LOX IMVI cells assessed as cell growth inhibition at 10 uM incubated for 48 hrs by sulforhodamine B assay. The format is functional. As to conditions: read-out: GI. Summed up: as §2
A further assay has as its system RXF 393. Description: Antitumor activity against human RXF 393 cells assessed as cell growth inhibition at 10 uM incubated for 48 hrs by sulforhodamine B assay. The format is functional. The conditions noted are these: read-out: GI. A digest of the protocol: as §2
The next assay concerns UO-31. Nature of the assay: Antitumor activity against human UO-31 cells assessed as cell growth inhibition at 10 uM incubated for 48 hrs by sulforhodamine B assay. Type of assay: functional. As to conditions: read-out: GI. Summed up: as §1
The next assay deals with IGROV-1. Description: Antitumor activity against human IGROV1 cells assessed as cell growth inhibition at 10 uM incubated for 48 hrs by sulforhodamine B assay. As to conditions: read-out: GI. Type of assay: functional. A digest of the protocol: as §2
For the next assay, the system named is BT-549. Description: Antitumor activity against human BT-549 cells assessed as cell growth inhibition at 10 uM incubated for 48 hrs by sulforhodamine B assay. The format is functional. As to conditions: read-out: GI. A digest of the protocol:
as §2

Another assay has as its system A498. Description: Antitumor activity against human A498 cells assessed as cell growth inhibition at 10 uM incubated for 48 hrs by sulforhodamine B assay. The format is functional. The conditions noted are these: read-out: GI. Summed up:
as §2

For another assay, the system named is CAKI-1. Nature of the assay: Antitumor activity against human CAKI-1 cells assessed as cell growth inhibition at 10 uM incubated for 48 hrs by sulforhodamine B assay. Type of assay: functional. As to conditions: read-out: GI. A digest of the protocol:
as §2

For the next assay, the system named is NCI-H322M. Nature of the assay: Antitumor activity against human NCI-H322M cells assessed as cell growth inhibition at 10 uM incubated for 48 hrs by sulforhodamine B assay. Type of assay: functional. The conditions noted are these: read-out: GI. Summed up:
as §2

The next assay has as its system Hs-578T. Nature of the assay: Antitumor activity against human HS 578T cells assessed as cell growth inhibition at 10 uM incubated for 48 hrs by sulforhodamine B assay. The format is functional. As to conditions: read-out: GI. A digest of the protocol: as §2
The test system of the next assay is NCI-H460. Description: Antitumor activity against human NCI-H460 cells assessed as cell growth inhibition at 10 uM incubated for 48 hrs by sulforhodamine B assay. Type of assay: functional. The conditions noted are these: read-out: GI. Summed up:
as §2

The subject of the next assay is SR. Nature of the assay: Antitumor activity against human SR cells assessed as cell growth inhibition at 10 uM incubated for 48 hrs by sulforhodamine B assay. The format is functional. As to conditions: read-out: GI. Summed up:
as §1

pIC50, pKi: −log10 of the molar value. Activity calls are given as the source filed them. The rule behind the calls is not given here.

Carbonic anhydrase 12, sequence (O43570 whole entry): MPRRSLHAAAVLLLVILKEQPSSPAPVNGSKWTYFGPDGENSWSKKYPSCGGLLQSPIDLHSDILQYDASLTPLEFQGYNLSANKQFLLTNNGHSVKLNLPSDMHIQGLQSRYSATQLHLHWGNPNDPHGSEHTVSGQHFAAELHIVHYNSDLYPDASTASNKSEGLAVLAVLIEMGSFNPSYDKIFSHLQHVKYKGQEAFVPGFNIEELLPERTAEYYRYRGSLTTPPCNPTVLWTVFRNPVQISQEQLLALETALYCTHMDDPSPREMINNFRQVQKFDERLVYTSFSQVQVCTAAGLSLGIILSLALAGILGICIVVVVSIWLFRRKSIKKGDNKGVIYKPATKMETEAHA
CDK9/cyclin T1, sequence (O60563 whole entry, the tested form may be a part): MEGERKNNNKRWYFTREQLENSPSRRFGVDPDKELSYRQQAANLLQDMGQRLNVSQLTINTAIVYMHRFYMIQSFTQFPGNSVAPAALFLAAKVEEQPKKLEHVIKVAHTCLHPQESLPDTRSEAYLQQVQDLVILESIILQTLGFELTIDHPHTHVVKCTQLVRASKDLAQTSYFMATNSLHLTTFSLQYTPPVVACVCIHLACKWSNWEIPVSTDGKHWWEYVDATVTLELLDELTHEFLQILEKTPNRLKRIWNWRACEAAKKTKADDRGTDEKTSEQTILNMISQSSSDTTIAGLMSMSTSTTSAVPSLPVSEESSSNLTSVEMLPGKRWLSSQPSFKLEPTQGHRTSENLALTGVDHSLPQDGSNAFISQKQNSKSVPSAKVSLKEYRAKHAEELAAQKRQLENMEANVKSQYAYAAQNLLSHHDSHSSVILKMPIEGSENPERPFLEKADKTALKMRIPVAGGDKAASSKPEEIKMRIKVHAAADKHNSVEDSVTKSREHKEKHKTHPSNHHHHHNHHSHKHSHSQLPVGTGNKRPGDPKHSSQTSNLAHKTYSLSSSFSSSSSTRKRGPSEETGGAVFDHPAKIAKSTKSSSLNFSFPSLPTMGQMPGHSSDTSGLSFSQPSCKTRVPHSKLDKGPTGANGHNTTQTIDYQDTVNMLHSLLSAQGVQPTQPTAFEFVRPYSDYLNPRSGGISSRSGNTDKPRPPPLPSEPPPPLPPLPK
CDK9/cyclin T1, sequence (P50750 whole entry, the tested form may be a part): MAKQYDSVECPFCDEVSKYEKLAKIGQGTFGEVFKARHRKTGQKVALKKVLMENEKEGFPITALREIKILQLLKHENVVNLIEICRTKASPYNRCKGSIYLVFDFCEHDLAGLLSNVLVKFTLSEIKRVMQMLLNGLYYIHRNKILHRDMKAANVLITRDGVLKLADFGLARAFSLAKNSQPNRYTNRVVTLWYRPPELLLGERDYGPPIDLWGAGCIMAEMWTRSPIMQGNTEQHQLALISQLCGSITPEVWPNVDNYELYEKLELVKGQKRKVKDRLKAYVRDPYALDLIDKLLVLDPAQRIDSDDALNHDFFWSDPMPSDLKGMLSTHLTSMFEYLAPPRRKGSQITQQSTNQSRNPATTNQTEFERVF
Carbonic anhydrase 1, sequence (P00915 whole entry): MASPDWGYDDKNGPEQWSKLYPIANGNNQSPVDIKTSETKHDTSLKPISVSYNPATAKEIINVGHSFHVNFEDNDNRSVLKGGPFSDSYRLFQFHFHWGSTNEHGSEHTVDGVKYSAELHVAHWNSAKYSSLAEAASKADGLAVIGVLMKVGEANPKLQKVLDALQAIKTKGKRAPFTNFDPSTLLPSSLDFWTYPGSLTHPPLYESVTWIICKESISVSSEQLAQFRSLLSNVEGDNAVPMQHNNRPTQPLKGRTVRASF

On to `COc1ccc(-c2ccnc3c(/N=N/c4ccc(S(N)(=O)=O)cc4)c(N)nn23)cc1`, for which the negative logarithm of the Ki (pKi) at Carbonic anhydrase 1 is 6.35; on Carbonic anhydrase 12, 7.05; on Carbonic anhydrase 2 it was 8.26; on Carbonic anhydrase 9, 7.53. Besides, the pIC50 (in assay [1]; on CDK9/cyclin T1) was less than 4.90 each time.

Consider `Nc1nn2c(-c3ccc([N+](=O)[O-])cc3)ccnc2c1/N=N/c1ccc(S(N)(=O)=O)cc1`, for which the pKi at Carbonic anhydrase 1 is 5.67; at Carbonic anhydrase 12 it was 7.84; on Carbonic anhydrase 2, 7.45; at Carbonic anhydrase 9, 7.17. The pIC50 (in assay [1]; on CDK9/cyclin T1) was less than 4.90 each time.

For the compound `Nc1nn2cc(-c3ccc(Cl)cc3)[nH]c2c1/N=N/c1ccc(S(N)(=O)=O)cc1`, the inhibition of growth at 10 µM with SNB-75 was 23%; in the assay on ACHN, 29%; in the assay on NCI-H522, 30%; in the assay on M14, 21%; in the assay on TK-10 it was 27%; in the assay on 786-0, 28%. Also, the inhibition of growth at 10 µM in the assay on SK-OV-3 was 21%; in the assay with LOX IMVI, 21%; with RXF 393, 29%; in the assay on UO-31, 22%; in the assay with IGROV-1 it was 21%; in the assay with BT-549, 34%. The inhibition of growth at 10 µM was 65% in the assay on A498; 35% in the assay with CAKI-1; 25% with NCI-H322M; 21% in the assay with Hs-578T; 25% in the assay on NCI-H460; 28% in the assay with SR. Also, the pKi on Carbonic anhydrase 1 was 6.19; at Carbonic anhydrase 12, 7.44; on Carbonic anhydrase 2 it was 7.66; at Carbonic anhydrase 9 it was 7.78. Further, the negative-log IC50 (pIC50) (in assay [1]; at CDK9/cyclin T1) was less than 4.90 throughout. In addition, the result in the assay with NCI/ADR-RES was inactive.

With `Nc1nn2c(-c3cccs3)ccnc2c1/N=N/c1ccc(S(N)(=O)=O)cc1`, the negative-log Ki (pKi) at Carbonic anhydrase 1 was 5.94; on Carbonic anhydrase 12, 7.23; at Carbonic anhydrase 2, 8.15; at Carbonic anhydrase 9, 7.40. Moreover, the pIC50 (in assay [1]; at CDK9/cyclin T1) was less than 4.90 throughout.

Turning to `Nc1n[nH]c(N)c1/N=N/c1ccc(S(N)(=O)=O)cc1`, the pKi at Carbonic anhydrase 1 is 6.57; at Carbonic anhydrase 12, 8.00; at Carbonic anhydrase 2 it was 7.42; on Carbonic anhydrase 9, 7.66. The negative logarithm of the IC50 (pIC50) in assay [1] is 4.38; at CDK9/cyclin T1, less than 4.90.

On to `Nc1nn2c(-c3ccc(Cl)cc3)ccnc2c1/N=N/c1ccc(S(N)(=O)=O)cc1`, for which the pKi was 6.26 on Carbonic anhydrase 1, 7.35 on Carbonic anhydrase 12, 7.63 on Carbonic anhydrase 2 and 7.25 at Carbonic anhydrase 9. For the same compound, the pIC50 is 5.19 in assay [1] and less than 4.90 on CDK9/cyclin T1.

As for `Nc1nn2c(-c3ccc(F)cc3)ccnc2c1/N=N/c1ccc(S(N)(=O)=O)cc1`, the negative-log Ki (pKi) on Carbonic anhydrase 1 was 6.17; at Carbonic anhydrase 12, 7.50; at Carbonic anhydrase 2 it was 7.84; on Carbonic anhydrase 9 it was 8.22. Moreover, the pIC50 (in assay [1]; at CDK9/cyclin T1) was less than 4.90 in each case.

`Cc1ccc(-c2ccnc3c(/N=N/c4ccc(S(N)(=O)=O)cc4)c(N)nn23)cc1`: the pKi at Carbonic anhydrase 1 was 5.88; at Carbonic anhydrase 12 it was 7.22; on Carbonic anhydrase 2, 8.21; on Carbonic anhydrase 9 it was 7.34. The negative-log IC50 (pIC50) (in assay [1]; at CDK9/cyclin T1) was less than 4.90 throughout.

Take `Nc1nn2c(-c3ccccc3)ccnc2c1/N=N/c1ccc(S(N)(=O)=O)cc1`: the pKi on Carbonic anhydrase 1 was 6.34; at Carbonic anhydrase 12, 7.60; on Carbonic anhydrase 2, 7.56; at Carbonic anhydrase 9 it was 7.50. The pIC50 (in [1]; on CDK9/cyclin T1) was less than 4.90 each time.

On to `Nc1nn2c(-c3ccc(Br)cc3)ccnc2c1/N=N/c1ccc(S(N)(=O)=O)cc1`, for which the negative logarithm of the Ki (pKi) on Carbonic anhydrase 1 is 6.11; at Carbonic anhydrase 12, 7.27; on Carbonic anhydrase 2, 7.41; at Carbonic anhydrase 9, 7.19. For the same compound, the pIC50 in assay [1] is 5.10; at CDK9/cyclin T1 it was less than 4.90.

One may read the pKi as the Ki on a negative log10 scale, so that one unit is a factor of ten. By pIC50 is commonly meant the IC50 on a negative log10 scale, so that one unit is a factor of ten.
